Results on eight molecules are retold here after ChEMBL document CHEMBL4177561, “Development of Selective, Orally Active GPR4 Antagonists with Modulatory Effects on Nociception, Inflammation, and Angiogenesis” (J Med Chem, 2017).

Each structure is given as a SMILES string.

Broadly, the clearance is the volume of plasma or blood freed of the substance per unit of time. A higher clearance goes with a high capacity for elimination.

Data set [1] is described as follows: Drug level in blood of methylated BSA and complete Freund's adjuvant sensitized Lewis rat antigen-induced arthritis model at 30 mg/kg, po bid for 7 days and measured 2 hrs post dose. Format: ADME, organism-based. The note with it: read-out: Drug uptake. The method, boiled down:
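Lewis rat AIA model, 30 mg/kg po bid. Blood concentration was measured on day 7 at 2 h post dose. Values are the mean of n = 5.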

For a further data set, the system named is Rattus norvegicus. Put plainly: Dose normalized AUC in Sprague-Dawley rat at 3 mg/kg, po. It is filed as ADME, organism-based. As to conditions: in vivo. The method, boiled down: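 Catheterized female Sprague-Dawley rats received a single oral dose of 3 mg/kg as a suspension in CMC:water:Tween 80 (0.5:99:0.5). This followed a 48 h wash-out after iv dosing in the same animals.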

Data set [2] in a line: Clearance in Sprague-Dawley rat at 1 mg/kg, iv. It is filed as ADME, organism-based. As to conditions: in vivo. A digest of the protocol:
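Female Sprague-Dawley rats with femoral artery and vein catheters received a single iv dose of 1 mg/kg in NMP:PEG200 (30:70). Clearance is the mean ± SD of four animals.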

Data set [3] can be described thus: Drug level in blood of FVB mouse chamber implant model at 30 mg/kg, po bid for 4 days measured at 16 hrs on day 4. As to conditions: read-out: Drug uptake.
Data set [4] is described as follows: Drug level in blood of FVB mouse chamber implant model at 30 mg/kg, po bid for 4 days measured at 2 hrs on day 4. As to conditions: read-out: Drug uptake.

For the molecule `CCc1nn2c(C)cc(C)nc2c1Cc1ccc(/C=C/CN2CCNC(=O)C2)cc1`, the concentration at 2 h in data set [1] came out at 23 µM. The AUC/dose in the data set with Rattus norvegicus was determined as 13.6 µmol·h/L. In addition, the clearance in data set [2] was determined as 0.24 L/h/kg.

For the molecule `CCc1nn2c(C)cc(C)nc2c1Cc1ccc(CCC(=O)N2CCNCC2)cc1`, the AUC/dose in the data set with Rattus norvegicus came to 1.2 µmol·h/L. Moreover, the clearance in data set [2] was 1.68 L/h/kg.

`CCc1nn2c(C)cc(C)nc2c1Cc1ccc(CCCN2CCN(C(C)C)CC2)cc1` gave an AUC/dose in the data set on Rattus norvegicus of 1.1 µmol·h/L. The same molecule returned a clearance in data set [2] of 1.74 L/h/kg.

In turn, `CCc1nn2c(C)cc(C)nc2c1Cc1ccc(/C=C/CN2CCN(C[C@@H](O)CO)CC2)cc1` registered an AUC/dose in the data set on Rattus norvegicus of 5.1 µmol·h/L. Further, the clearance in data set [2] was found to be 0.66 L/h/kg.

`CCc1nn2c(C)cc(C)nc2c1Cc1ccc(CCCC2(O)CCNCC2)cc1` gave an AUC/dose in the data set with Rattus norvegicus of 0.53 µmol·h/L. This molecule registered a clearance in data set [2] of 2.94 L/h/kg.

`CCc1nn2c(C)cc(C)nc2c1Cc1ccc(-c2nnc(C3CCNCC3)o2)cc1` had an AUC/dose in the data set with Rattus norvegicus of 6.7 µmol·h/L. Also, in data set [3], the concentration at 16 h was found to be 0.09 µM. Besides, in data set [4], the concentration at 2 h was found to be 9.03 µM. The same molecule displayed a clearance in data set [2] of 0.36 L/h/kg.

The molecule `CCc1nn2c(C)cc(C)nc2c1Cc1ccc(/C=C/CN2CCN(C(C)C)CC2)cc1` returned an AUC/dose with Rattus norvegicus of 3.2 µmol·h/L. The molecule also displayed a clearance in data set [2] of 0.72 L/h/kg.

In the data set with Rattus norvegicus, `CCc1nn2c(C)cc(C)nc2c1Cc1ccc(CCC(O)C2CCNCC2)cc1` (centres undefined) came in with an AUC/dose of 0.49 µmol·h/L. This molecule also yielded a clearance in data set [2] of 1.86 L/h/kg.
